# Active and inactive are the calls of the source. The calls are words filed in the database; no cut-off is given here.
# Assays:
# Gallus gallus [1] = assay: Neuromuscular blocking activity in chicks assessed as induction of flaccid paralysis by measuring time of onset of head drop at 0.15 mmol/Kg, ip administered as single dose; type: functional
# In short: (§1)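 4-day-old chicks (50 g) receive a single submaximal dose i.p., taken from the rat twitch study (0.15 mmol/kg). The type of paralysis, flaccid or spastic, is noted. The onset of head drop and of complete paralysis is timed after administration. Atracurium and succinylcholine serve as positive controls.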
# Gallus gallus [2] = assay: Neuromuscular blocking activity in chicks assessed as induction of flaccid paralysis by measuring time of onset of muscle relaxation at 0.15 mmol/Kg, ip administered as single dose; type: functional; in short: as §1
# [3] = Toxicity in ip dosed mouse measured for 72 hrs; type: organism-based; conditions: in vivo
# In short: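 Male mice, grouped, given i.p. doses of 0.1-5 mmol/kg. Observed continuously for 6 h, then kept under observation for 72 h, with behavioural changes and deaths recorded. Percentage death per dose converted to probits to derive the LD50.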
# Rattus norvegicus [4] = assay: Reversal of neuromuscular blocking activity against electrically induced twitches in Wistar rat tibialis muscle at 100 mg/kg, ip in presence of physostigmine relative to control; type: functional
# Rattus norvegicus [5] = assay: Neuromuscular blocking activity in Wistar rat tibialis muscle assessed as reduction in electrically-induced twitches by measuring time required for 50% blockage at 100 mg/kg, ip; type: functional
# In short: (§2)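 Male Wistar rats (250 g, N = 4-8 per group) anaesthetized with urethane (25% in water, 1.25 g/kg i.p.). Tracheal cannula with artificial room-air ventilation at 90 breaths/min, 20 c.c./kg. Rectal temperature held at 37 ± 1 °C. Tibialis twitch tension is expressed as % of pre-drug amplitude. Drug is given i.p. in DMSO or water, 1-100 mg/kg; ED50 and 90%-depression dose derived; mean ± S.E.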
# Rattus norvegicus [6] = assay: Neuromuscular blocking activity in Wistar rat tibialis muscle assessed as reduction in electrically-induced twitches by measuring time required for 90% blockage at 100 mg/kg, ip; type: functional; in short: as §2
# Rattus norvegicus [7] = assay: Neuromuscular blocking activity in against electrically-induced twitches in Wistar rat tibialis muscle assessed as time duration of muscle block at 100 mg/kg, ip; type: functional; in short: as §2
# Rattus norvegicus [8] = assay: Neuromuscular blocking activity in Wistar rat tibialis muscle assessed as reduction in tetanus stimulated muscle twitches at 100 mg/kg, ip; type: functional, organism-based
# In short: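 Male Wistar rats (250 g, N = 4-8 per group) anaesthetised with urethane (1.25 g/kg i.p.), tracheally cannulated and ventilated with room air at 90 breaths/min. Tibialis twitch tension recorded with body temperature kept at 37 ± 1 °C. Tetanus given at 30 Hz for 5-10 s. Drug given i.p. in DMSO or water at 1-100 mg/kg. Twitches expressed as % of pre-drug amplitude.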
# Rattus norvegicus [9] = assay: Neuromuscular blocking activity in Wistar rat tibialis muscle assessed as reduction in electrically-induced twitches by measuring time of onset at 100 mg/kg, ip; type: functional; in short: as §2
# Gallus gallus [10] = assay: Neuromuscular blocking activity in ip dosed chicks assessed as induction of flaccid paralysis; type: functional; in short: as §1
# Rattus norvegicus [11] = assay: Neuromuscular blocking activity in ip dosed Wistar rat tibialis muscle assessed as reduction in electrically-induced twitches; type: functional; in short: as §2
# Rattus norvegicus [12] = assay: Reversal of neuromuscular blocking activity in Wistar rat tibialis muscle assessed as time of onset of reversal at 100 mg/kg, ip in presence of physostigmine; type: functional
# Gallus gallus [13] = assay: Neuromuscular blocking activity in chicks assessed as induction of spastic paralysis by measuring time of onset of muscle relaxation at 0.15 mmol/Kg, ip administered as single dose; type: functional; in short: as §1
# Gallus gallus [14] = assay: Neuromuscular blocking activity in ip dosed chicks assessed as induction of spastic paralysis; type: functional; in short: as §1
# Rattus norvegicus [15] = assay: Neuromuscular blocking activity in Wistar rat tibialis muscle assessed as reduction in electrically induced twitches at 100 mg/kg, ip in presence of physostigmine; type: functional, organism-based
SMILES,Time (Gallus gallus [1]),Time (Gallus gallus [2]),LD50 at 72 h [3],Activity (Rattus norvegicus [4]),Time (Rattus norvegicus [5]),Time (Rattus norvegicus [6]),Time (Rattus norvegicus [7]),Activity (Rattus norvegicus [8]),Time (Rattus norvegicus [9]),ED50 (Gallus gallus [10]),ED50 (Rattus norvegicus [11]),Time (Rattus norvegicus [12]),Time (Gallus gallus [13]),ED50 (Gallus gallus [14]),Activity (Rattus norvegicus [15])
O=C1CCCN2N=C(c3ccc(Br)cc3)SC2=N1,0.25 min,1 min,195 mg/kg,100%,7 min,10 min,70 min,Active,3 min,150 µmol/kg,150 µmol/kg,1 min,,,
C[N+](C)(C)CCOC(=O)CCC(=O)OCC[N+](C)(C)C.[Cl-].[Cl-] [SUCCINYLCHOLINE CHLORIDE],,,,,3 min,5 min,20 min,inactive,2 min,,30 µmol/kg,,0.5 min,30 µmol/kg,inactive
O=C1CCCN2N=C(c3ccc(F)cc3)SC2=N1,11 min,15 min,,,18 min,28 min,110 min,Active,10 min,300 µmol/kg,360 µmol/kg,,,,inactive
COc1ccc(CC2c3cc(OC)c(OC)cc3CC[N+]2(C)CCC(=O)OCCCCCOC(=O)CC[N+]2(C)CCc3cc(OC)c(OC)cc3C2Cc2ccc(OC)c(OC)c2)cc1OC.O=S(=O)([O-])c1ccccc1.O=S(=O)([O-])c1ccccc1 (configuration not stated) [ATRACURIUM BESYLATE],5 min,10 min,,100%,8 min,12 min,30 min,Active,5 min,16 µmol/kg,16 µmol/kg,2 min,,,
